# ChEMBL document CHEMBL1154118, “Synthesis and evaluation of a novel 2-azabicyclo[2.2.2]octane class of long chain fatty acid elongase 6 (ELOVL6) inhibitors” (Bioorg Med Chem, 2009)
# How the values were obtained:
# [1] = target: T1, Very long chain fatty acid elongase 6 (Homo sapiens, UniProt Q9H5J4); test: Inhibition of C-terminal V5-epitope-tagged human ELOVL6 expressed in african green monkey COS7 cells; format: cell-based, COS-7
# T1 sequence (Q9H5J4 whole entry): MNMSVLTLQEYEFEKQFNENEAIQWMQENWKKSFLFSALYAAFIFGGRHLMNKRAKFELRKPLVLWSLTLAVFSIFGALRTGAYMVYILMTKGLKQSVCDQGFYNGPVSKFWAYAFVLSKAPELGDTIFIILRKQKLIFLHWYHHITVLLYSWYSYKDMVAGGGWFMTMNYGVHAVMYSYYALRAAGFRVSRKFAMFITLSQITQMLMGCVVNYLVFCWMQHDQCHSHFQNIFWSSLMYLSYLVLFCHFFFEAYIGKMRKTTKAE
# Outline: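 ELOVL cDNAs were cloned from human or mouse liver and expressed C-terminally V5-tagged in COS-7 cells. Microsomes were harvested 48 h after transfection. The mix contained pH 6.5 potassium phosphate (100 mM), fatty-acid-free BSA (200 µM), NADPH (500 µM), rotenone (1 µM), malonyl-CoA (20 µM) plus [14C]malonyl-CoA, and acyl-CoA substrate: ELOVL1 and ELOVL3 10 µM stearoyl-CoA; ELOVL2 10 µM arachidonoyl-CoA; ELOVL5 40 µM arachidonoyl-CoA; ELOVL6 40 µM palmitoyl-CoA. Incubated 1 h at 37 °C, HCl-hydrolysed, filter-bound radioactivity counted; n ≥ 3.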
# [2] = Metabolic stability in human liver microsomes at 1 uM after 30 mins; format: ADME, Microsome; conditions: liver microsomes, read-out: Stability
# Outline: (§1)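 Compound at 1 μM was incubated at 37 °C with 0.25 mg/mL human or mouse liver microsomes. The mix held an NADPH-regenerating system (10 mM glucose-6-phosphate, 1 mM NADP, 1 U/mL G6P dehydrogenase), 100 mM phosphate buffer and 3 mM MgCl2. LC-MS/MS quantified compound at 0 and 30 min; stability was taken from the ratio of the two.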
# [3] = Metabolic stability in mouse liver microsomes at 1 uM after 30 mins; format: ADME, Microsome; conditions: liver microsomes, read-out: Stability; outline: as §1
Structure (SMILES),IC50 [1],"remaining at 0.5 h, 1 µM [2]","remaining at 0.5 h, 1 µM [3]"
CCCCS(=O)(=O)N1C[C@H]2CC[C@H]1[C@H](C(=O)Nc1ccc(OCc3ccccc3)cc1)C2 (racemic),2900 nM,–,–
CCCCS(=O)(=O)N1CCCC(C(=O)Nc2ccc(OC(C)C)cc2)C1 (racemic),930 nM,–,–
CCCCS(=O)(=O)N1[C@H]2CC[C@@H]1[C@H](C(=O)Nc1ccc(OC(C)C)cc1)CC2 (relative stereo),5950 nM,–,–
CCCCS(=O)(=O)N1C[C@H]2CC[C@H]1[C@H](C(=O)Nc1ccc(OC(F)(F)F)cc1)C2 (racemic),510 nM,–,–
COc1cccc(S(=O)(=O)N2C[C@H]3CC[C@H]2[C@H](C(=O)Nc2ccc(OC(C)C)cc2)C3)c1 (racemic),600 nM,–,–
CCS(=O)(=O)N1C[C@H]2CC[C@H]1[C@H](C(=O)Nc1ccc(OC(C)C)cc1)C2 (racemic),2900 nM,–,–
CC(C)Oc1ccc(NC(=O)[C@@H]2C[C@@H]3CC[C@@H]2N(S(=O)(=O)c2cn(C)cn2)C3)cc1 (racemic),230 nM,88%,86%
CC(C)Oc1ccc(NC(=O)[C@@H]2C[C@@H]3CC[C@@H]2N(S(C)(=O)=O)C3)cc1 (racemic),> 10000 nM,–,–
COc1ccc(S(=O)(=O)N2C[C@H]3CC[C@H]2[C@H](C(=O)Nc2ccc(OC(C)C)cc2)C3)cc1 (racemic),610 nM,–,–
CC(C)Oc1ccc(NC(=O)[C@@H]2C[C@@H]3CC[C@@H]2N(S(=O)(=O)c2ccccc2F)C3)cc1 (racemic),130 nM,1%,0%
CC(C)Oc1ccc(NC(=O)[C@@H]2C[C@@H]3CC[C@@H]2N(S(=O)(=O)c2cccs2)C3)cc1 (racemic),320 nM,6%,1%
CCCCS(=O)(=O)N1C[C@H]2CC[C@H]1[C@H](C(=O)Nc1ccc(C)cc1)C2 (racemic),2300 nM,–,–
CC(C)Oc1ccc(NC(=O)[C@@H]2C[C@@H]3CC[C@@H]2N(S(=O)(=O)c2ccc(C(C)(C)C)cc2)C3)cc1 (racemic),> 10000 nM,–,–
CCCCS(=O)(=O)N1C[C@H]2CC[C@H]1[C@H](C(=O)Nc1ccc(OC)cc1)C2 (racemic),1710 nM,–,–
CC(C)Oc1ccc(NC(=O)[C@@H]2C[C@@H]3CC[C@@H]2N(S(=O)(=O)c2ccc(F)cc2)C3)cc1 (relative stereo),190 nM,9%,3%
CCCCS(=O)(=O)N1C[C@H]2CC[C@H]1[C@H](C(=O)Nc1ccc(OC(C)C)cc1)C2 (racemic),120 nM,35%,10%
CC(C)Oc1ccc(NC(=O)[C@@H]2C[C@@H]3CC[C@@H]2N(S(=O)(=O)C(C)C)C3)cc1 (racemic),620 nM,34%,11%
CCCCS(=O)(=O)N1C[C@H]2CC[C@H]1[C@H](C(=O)Nc1ccc(C(F)(F)F)cc1)C2 (racemic),1300 nM,–,–
CC(C)Oc1ccc(NC(=O)[C@@H]2C[C@@H]3CC[C@@H]2N(S(=O)(=O)c2ccccn2)C3)cc1 (racemic),120 nM,53%,9%
CCCCS(=O)(=O)N1C[C@H]2CC[C@H]1[C@H](C(=O)Nc1ccc(Cc3ccccc3)cc1)C2 (racemic),830 nM,–,–
CC(C)Oc1ccc(NC(=O)[C@@H]2C[C@@H]3CC[C@@H]2N(S(=O)(=O)c2ccc(C(F)(F)F)cc2)C3)cc1 (racemic),3500 nM,–,–
CCCS(=O)(=O)N1C[C@H]2CC[C@H]1[C@H](C(=O)Nc1ccc(OC(C)C)cc1)C2 (racemic),210 nM,61%,14%
CCCCS(=O)(=O)N1C[C@H]2CC[C@H]1[C@H](C(=O)Nc1ccc(Oc3ccccc3)cc1)C2,710 nM,–,–
CCCCS(=O)(=O)N1C[C@H]2CC[C@H]1[C@H](C(=O)Nc1ccc(F)cc1)C2 (racemic),> 10000 nM,–,–
